Activity calls are given as the source filed them. The calls are words filed in the database; no cut-off is given here. Bounds are passed on as bounds.

One assay addresses T1, Orexin receptor type 2 (Homo sapiens) (UniProt O43614).
T1 sequence (whole entry): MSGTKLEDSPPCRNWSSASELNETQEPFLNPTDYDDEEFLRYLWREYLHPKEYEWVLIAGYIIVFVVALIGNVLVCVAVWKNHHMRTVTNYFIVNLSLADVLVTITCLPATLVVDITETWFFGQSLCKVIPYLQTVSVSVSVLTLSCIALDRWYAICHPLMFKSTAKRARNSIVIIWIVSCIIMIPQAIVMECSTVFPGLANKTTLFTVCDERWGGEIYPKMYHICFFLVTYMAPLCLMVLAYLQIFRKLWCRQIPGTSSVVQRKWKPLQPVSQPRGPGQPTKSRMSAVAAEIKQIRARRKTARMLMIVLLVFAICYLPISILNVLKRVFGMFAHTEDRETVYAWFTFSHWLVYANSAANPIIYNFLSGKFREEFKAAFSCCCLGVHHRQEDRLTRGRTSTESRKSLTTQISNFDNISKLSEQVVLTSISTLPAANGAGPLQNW
Description: Agonist activity at human OX2 receptor expressed in HEK293 cells assessed as effect on human orexin-A-stimulated calcium release by FLIPR assay. Type of assay: functional, cell-based.
Conditions: not given
Take `COc1ccc(OCCCN(CC(=O)NCc2ccccc2)Cc2ccc(F)c(F)c2)cc1OC`: the outcome was inactive.

Turning to `COc1ccc(OCCN(CC(=O)NCc2ccccc2)Cc2cccs2)cc1OC`, the result was inactive.

Regarding `COc1ccc(OCCN(CC(=O)NCc2ccccc2Cl)Cc2ccccc2)cc1OC`, the result was inactive.

For the compound `COc1ccc(OCCN(CC(=O)NCc2ccccc2Cl)Cc2ccc(F)cc2)cc1OC`, the outcome was inactive.

As for `COc1ccc(OCCN(CC(=O)NCC(C)C)Cc2ccc(F)cc2)cc1OC`, the outcome was inactive.

For `COc1ccc(OCCN(CC(=O)NCc2ccccc2Cl)Cc2cccs2)cc1OC`, the outcome was inactive.

With `COc1ccc(OCCN(CC(=O)NCC(C)C)Cc2cccs2)cc1OC`, the result was inactive.

`COc1ccc(OCCN(CC(=O)NCc2ccccc2)Cc2ccc(F)c(F)c2)cc1OC`: the outcome was inactive.

On to `COc1ccc(OCCN(CC(=O)NCc2ccccc2Cl)Cc2ccc(F)c(F)c2)cc1OC`, for which the outcome was inactive.

With `COc1ccc(OCCCN(CC(=O)NCc2ccccc2)Cc2ccccc2)cc1OC`, the outcome was inactive.

Take `COc1ccc(OCCCN(CC(=O)NCc2ccccc2)Cc2cccs2)cc1OC`: the result was inactive.

On to `COc1ccc(OCCN(CC(=O)NCC(C)C)Cc2ccc(F)c(F)c2)cc1OC`, for which the result was inactive.

For `COc1ccc(OCCN(CC(=O)NCc2ccccc2)Cc2ccccc2)cc1OC`, the outcome was inactive.

In the case of `COc1ccc(OCCN(CC(=O)NCc2ccccc2)Cc2ccc(F)cc2)cc1OC`, the result was inactive.

For the compound `COc1ccc(OCCN(CC(=O)NCC(C)C)Cc2ccccc2)cc1OC`, the outcome was inactive.

In a further assay the target is T2, Orexin receptor type 2 (Homo sapiens, UniProt O43614).
T2 sequence (O43614 whole entry): T1 sequence (whole entry)
The experiment in a line: Antagonist activity at human OX2 receptor expressed in HEK293 cells assessed as inhibition of human orexin-A-stimulated calcium release by FLIPR assay. Type of assay: functional, cell-based. The note with it: read-out: IC50. The gist of the method: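 HEK293/OX2-R cells, 20,000/well, were grown 24 h at 37 °C. They were loaded with Calcium 3 no-wash dye in HBSS/20 mM HEPES pH 7.5/BSA with 2.5 mM probenecid final, for 30 min at 37 °C, then 30-90 min at room temperature. FLIPR fluorescence was read for 125 s.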
With `COc1ccc(OCCN(CC(=O)NCc2ccccc2)Cc2ccc(F)c(F)c2)cc1OC`, the IC50 is < 30 nM.

Regarding `COc1ccc(OCCN(CC(=O)NCc2ccccc2)Cc2ccccc2)cc1OC`, the IC50 was < 30 nM.

With `COc1ccc(OCCN(CC(=O)NCc2ccccc2)Cc2ccc(F)cc2)cc1OC`, the IC50 is < 30 nM.

Staying with this assay, now noted: read-out: pIC50 (converted).
Take `COc1ccc(OCCCN(CC(=O)NCc2ccccc2)Cc2ccc(F)c(F)c2)cc1OC`: the IC50 was 107 nM.

In the case of `COc1ccc(OCCN(CC(=O)NCc2ccccc2)Cc2cccs2)cc1OC`, the IC50 was 110 nM.

In the case of `COc1ccc(OCCN(CC(=O)NCc2ccccc2Cl)Cc2ccccc2)cc1OC`, the IC50 is 151 nM.

`COc1ccc(OCCN(CC(=O)NCc2ccccc2Cl)Cc2ccc(F)cc2)cc1OC`: the IC50 was 138 nM.

`COc1ccc(OCCN(CC(=O)NCC(C)C)Cc2ccc(F)cc2)cc1OC`: the IC50 was 562 nM.

For `COc1ccc(OCCN(CC(=O)NCc2ccccc2Cl)Cc2cccs2)cc1OC`, the IC50 was 195 nM.

As for `COc1ccc(OCCN(CC(=O)NCC(C)C)Cc2cccs2)cc1OC`, the IC50 is 324 nM.

For `COc1ccc(OCCN(CC(=O)NCc2ccccc2)Cc2ccc(F)c(F)c2)cc1OC`, the IC50 is 18.6 nM.

As for `COc1ccc(OCCN(CC(=O)NCc2ccccc2Cl)Cc2ccc(F)c(F)c2)cc1OC`, the IC50 was 81.3 nM.

In the case of `COc1ccc(OCCCN(CC(=O)NCc2ccccc2)Cc2ccccc2)cc1OC`, the IC50 was 51.3 nM.

For `COc1ccc(OCCCN(CC(=O)NCc2ccccc2)Cc2cccs2)cc1OC`, the IC50 is 132 nM.

As for `COc1ccc(OCCN(CC(=O)NCC(C)C)Cc2ccc(F)c(F)c2)cc1OC`, the IC50 is 229 nM.

Regarding `COc1ccc(OCCN(CC(=O)NCc2ccccc2)Cc2ccccc2)cc1OC`, the IC50 is 25.1 nM.

For `COc1ccc(OCCN(CC(=O)NCc2ccccc2)Cc2ccc(F)cc2)cc1OC`, the IC50 was 19.5 nM.

For the compound `COc1ccc(OCCN(CC(=O)NCC(C)C)Cc2ccccc2)cc1OC`, the IC50 is 302 nM.

(Values after ChEMBL document CHEMBL1152230, “Synthesis of (3,4-dimethoxyphenoxy)alkylamino acetamides as orexin-2 receptor antagonists” (Bioorg Med Chem Lett, 2008).)
